Experimental data taken from ChEMBL document CHEMBL1153229, “The first synthetic agonists of FFA2: Discovery and SAR of phenylacetamides as allosteric modulators” (Bioorg Med Chem Lett, 2010).

Tests used:
[1] = target: T1, Free fatty acid receptor 2 (Homo sapiens, UniProt O15552); assay: Agonist activity at human FFA2 receptor expressed in CHO cells assessed as inhibition of forskolin-induced cAMP production; type: functional, cell-based
T1 sequence (O15552 whole entry): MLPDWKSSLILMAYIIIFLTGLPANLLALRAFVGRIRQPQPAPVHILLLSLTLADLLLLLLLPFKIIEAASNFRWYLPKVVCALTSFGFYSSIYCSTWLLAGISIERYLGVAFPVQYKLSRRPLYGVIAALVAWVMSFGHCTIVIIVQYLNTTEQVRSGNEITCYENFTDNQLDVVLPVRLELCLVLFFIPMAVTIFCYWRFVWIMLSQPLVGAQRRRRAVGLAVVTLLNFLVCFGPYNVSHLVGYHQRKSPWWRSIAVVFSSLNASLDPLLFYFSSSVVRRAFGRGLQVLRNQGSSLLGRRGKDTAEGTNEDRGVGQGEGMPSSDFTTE
Procedure, shortened: (§1)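 Suspended cells, 10,000 per well, in Hank's balanced salt solution with 25 mM HEPES and 0.01% (w/v) BSA. Stimulated with forskolin (5 μM final) plus serially diluted test ligands, room temperature for 30 min. Antibody and lysis reagents then added, followed by overnight dark incubation with detection solution. Luminescence read (RLU). Efficacy expressed relative to acetate. Means of four experiments.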

[2] = target: T2, Free fatty acid receptor 2 (Homo sapiens) (UniProt O15552); assay: Agonist activity at human FFA2 receptor expressed in CHO cells assessed as inhibition of forskolin-induced cAMP production relative to acetate; type: functional, cell-based; procedure, shortened: as §1
T2 sequence (whole entry): T1 sequence (O15552 whole entry)

| Compound | IC50 [1] | Efficacy [2] |
| --- | --- | --- |
| CC(C)(C)[C@H](C(=O)Nc1ncc(C(F)(F)F)s1)c1ccc(Cl)cc1 | 1.5 µM | 95% |
| CC[C@H](C(=O)Nc1nccs1)c1ccc(Cl)cc1 | 5 µM | 105% |
| CC(C)(C)[C@H](C(=O)Nc1ncc(Cc2ccc(Cl)cc2)s1)c1ccc(Cl)cc1 | 25 µM | 100% |
| CC(C)[C@H](C(=O)Nc1ccc(F)cn1)c1ccc(Cl)cc1 | 1.3 µM | 93% |
| O=C(Nc1ncc(F)s1)[C@H](c1ccnc(Cl)c1)C1CC1 | 16 µM | 120% |
| CC(C)[C@H](C(=O)Nc1cc[nH]n1)c1ccc(Cl)cc1 |  | < 30% |
| CC(C)C(C(=O)O)c1ccc(Cl)cc1 (racemic) | > 100 µM | < 30% |
| CC(C)[C@H](C(=O)Nc1nnc(C(F)(F)F)s1)c1ccc(Cl)cc1 | 1.9 µM | 115% |
| CC(C)[C@H](NS(=O)(=O)c1nccs1)c1ccc(Cl)cc1 | > 100 µM | < 30% |
| CC(C)C[C@H](C(=O)Nc1nccs1)c1ccc(Cl)cc1 | 0.6 µM | 68% |
| COCC[C@H](C(=O)Nc1nccs1)c1ccc(Cl)cc1 | 170 µM | 53% |
| CC(C)[C@H](C(=O)NC(C)(C)C)c1ccc(Cl)cc1 | > 100 µM | < 30% |
| CC(C)C(C(=O)Nc1cccnc1)c1ccc(Cl)cc1 (racemic) | 49 µM | 73% |
| O=C(Nc1nccs1)[C@@H](CC1CC1)c1ccc(Cl)cc1 | 8.8 µM | 72% |
| CC(C)[C@H](C(=O)Nc1cccnn1)c1ccc(Cl)cc1 | 2.3 µM | 101% |
| C=CC[C@H](C(=O)Nc1nccs1)c1ccc(Cl)cc1 | 1.1 µM | 88% |
| CC(C)[C@H](CNc1nccs1)c1ccc(Cl)cc1 | > 100 µM | < 30% |
| CC(C)[C@H](NC(=O)c1nccs1)c1ccc(Cl)cc1 | > 100 µM | < 30% |
| CC(C)C(C(=O)Nc1nnn[nH]1)c1ccc(Cl)cc1 (racemic) | > 100 µM | < 30% |
| CC(C)[C@H](C(=O)N(C)c1nccs1)c1ccc(Cl)cc1 | 84 µM | 37% |
| CC(C)C(C(=O)Nc1nccs1)c1ccc(Cl)cc1 (racemic) | 0.8 µM | 98% |
| CC(C)(C)[C@H](C(=O)Nc1ncc(N2CCS(=O)(=O)CC2)s1)c1ccc(Cl)cc1 | 2.4 µM | 118% |
| CC(C)(C)[C@H](C(=O)Nc1ncc(C#N)s1)c1ccc(Cl)cc1 | 1.5 µM | 106% |
| O=C(Nc1ncc(F)s1)[C@H](c1ccc(C(F)(F)F)cc1)C1CC1 | 1.1 µM | 108% |
| CCC(=O)O |  | 100% |
| CC(C)[C@H](C(=O)NC1=NCCS1)c1ccc(Cl)cc1 | 2.1 µM | 109% |
| CC(C)C(C(=O)Nc1nc(-c2cccnc2)cs1)c1ccc(Cl)cc1 (racemic) | > 100 µM | < 30% |

| Compound | IC50 [1] | Efficacy [2] |
| --- | --- | --- |
| O=C(Nc1ncc(F)s1)C1(c2ccc(Cl)cc2)CCC1 | 1.5 µM | 89% |
| CC(C)[C@H](C(=O)Nc1ccccc1)c1ccc(Cl)cc1 | > 100 µM | < 30% |
| CC(C)[C@H](C(=O)Nc1ccncc1)c1ccc(Cl)cc1 | 56 µM | 40% |
| CC(C)C(C(=O)Nc1ncccn1)c1ccc(Cl)cc1 (racemic) | 53 µM | 50% |
| C[C@H](C(=O)Nc1nccs1)c1ccc(Cl)cc1 | 46 µM | 83% |
| CC(C)[C@H](C(=O)Nc1ncns1)c1ccc(Cl)cc1 | 2 µM | 99% |
| Cc1nc(NC(=O)[C@H](c2ccc(Cl)cc2)C(C)C)sc1C | 1.8 µM | 97% |
| O=C(Nc1ncc(F)s1)C1(c2ccc(Cl)cc2)CCCC1 | 5 µM | 88% |
| CCC[C@H](C(=O)Nc1nccs1)c1ccc(Cl)cc1 | 5.5 µM | 108% |
| CC(C)[C@H](C(=O)Nc1nc(C(F)(F)F)cs1)c1ccc(Cl)cc1 | 17 µM | 123% |
| CC(C)[C@H](C(=O)Nc1ncc(C(F)(F)F)s1)c1ccc(Cl)cc1 | 1.5 µM | 95% |
| CC(C)[C@H](C(=O)Nc1cnns1)c1ccc(Cl)cc1 | 57 µM | 48% |
| CSc1cnc(NC(=O)[C@H](c2ccc(Cl)cc2)C(C)(C)C)s1 | 0.5 µM | 109% |
| CC(C)C(c1ccc(Cl)cc1)S(=O)(=O)Nc1nccs1 (racemic) | > 100 µM | < 30% |
| CC(C)[C@H](C(=O)Nc1cccc(F)n1)c1ccc(Cl)cc1 | 1.1 µM | 84% |
| CC(C)[C@@H](C(=O)Nc1nccs1)c1ccc(Cl)cc1 | > 100 µM | < 30% |
| CC(C)[C@H](C(=O)Nc1ncc(C(=O)O)s1)c1ccc(Cl)cc1 | 79 µM | 42% |
| CC(C)C(C(=O)Nc1cnccn1)c1ccc(Cl)cc1 (racemic) | 5.7 µM | 115% |
| CC(C)(C)[C@H](C(=O)Nc1ncc(C(O)(C(F)(F)F)C(F)(F)F)s1)c1ccc(Cl)cc1 | 1.2 µM | 113% |
| CC(C)[C@H](C(=O)NCc1ccccc1)c1ccc(Cl)cc1 | > 100 µM | < 30% |
| CC(C)(C(=O)Nc1ncc(F)s1)c1ccc(Cl)cc1 | 50 µM | 57% |
| CC(C)C(C(=O)Nc1nc2ccccc2s1)c1ccc(Cl)cc1 (racemic) | 3 µM | 91% |
| CC(C)[C@H](C(=O)Nc1nc2cc(Cl)ccc2o1)c1ccc(Cl)cc1 | 4.3 µM | 88% |
| CNC(=O)[C@H](c1ccc(Cl)cc1)C(C)C | 11 µM | 66% |
| CC(C)(C)[C@H](C(=O)Nc1ncc(S(C)(=O)=O)s1)c1ccc(Cl)cc1 | 3.4 µM | 107% |
| O=C(Cc1ccc(Cl)cc1)Nc1nccs1 | > 100 µM | < 30% |
| O=C(Nc1ncc(F)s1)[C@H](c1ccccn1)C1CC1 | 45 µM | 75% |

| Compound | IC50 [1] | Efficacy [2] |
| --- | --- | --- |
| O=C(Nc1ncc(F)s1)C1(c2ccc(Cl)cc2)CC1 | > 100 µM | < 30% |
| O=C(Nc1ncc(F)s1)C1(c2ccc(Cl)cc2)CCCCC1 | 8.5 µM | 81% |
| CC(C)[C@H](C(=O)Nc1ncc(C#N)s1)c1ccc(Cl)cc1 | 2 µM | 105% |
| CC(C)[C@H](C(=O)Nc1ccccn1)c1ccc(Cl)cc1 | 1.4 µM | 92% |
| CC(C)(C)[C@H](C(=O)Nc1ncc(N2CCOCC2)s1)c1ccc(Cl)cc1 | 1.6 µM | 111% |
| CC(C)[C@H](C(=O)Nc1ccon1)c1ccc(Cl)cc1 (racemic) | 36 µM | 90% |
| O=C(Nc1ncc(F)s1)[C@H](c1ccc(Cl)cc1)C1CC1 | 1.2 µM | 103% |
| CC(C)(C)[C@H](C(=O)Nc1ncc(F)s1)c1ccc(Cl)cc1 | 0.7 µM | 92% |
| CC(C)[C@H](C(=O)NC1=NC(=O)CS1)c1ccc(Cl)cc1 | 20 µM | 96% |
| CC(C)(C)[C@H](C(=O)Nc1ncc(Br)s1)c1ccc(Cl)cc1 | 0.7 µM | 95% |
| CN1CCN(c2cnc(NC(=O)[C@H](c3ccc(Cl)cc3)C(C)(C)C)s2)CC1 | 3.8 µM | 113% |
| CS(=O)(=O)c1ccc([C@@H](C(=O)Nc2ncc(F)s2)C2CC2)cc1 | > 100 µM | < 30% |
| CC(=O)O [ACETIC ACID] | 120 µM | 100% |
| Cc1csc(NC(=O)[C@H](c2ccc(Cl)cc2)C(C)C)n1 | 1.4 µM | 87% |
| CC(C)[C@H](C(=O)Nc1ncco1)c1ccc(Cl)cc1 | 25 µM | 92% |
| CC(C)[C@H](C(=O)Nc1nc(C(C)(C)C)cs1)c1ccc(Cl)cc1 | 7.9 µM | 45% |
| O=C(Nc1nccs1)C(c1ccc(Cl)cc1)c1ccc(Cl)cc1 | > 100 µM | < 30% |
| CC(C)[C@H](C(=O)Nc1ccn[nH]1)c1ccc(Cl)cc1 | > 100 µM |  |
| CC(C)[C@H](C(=O)Nc1ncc[nH]1)c1ccc(Cl)cc1 | 20 µM | 55% |
| CC(C)C(C(N)=O)c1ccc(Cl)cc1 (racemic) | > 100 µM | < 30% |
| CC(C)C(C(=O)Nc1nc2ccccc2[nH]1)c1ccc(Cl)cc1 (racemic) | 5.2 µM | 84% |
| CO/C(=N\c1nccs1)[C@H](c1ccc(Cl)cc1)C(C)C | > 100 µM | < 30% |
| CC(C)[C@H](C(=O)Nc1ncc(C(N)=O)s1)c1ccc(Cl)cc1 | 71 µM | 59% |
| CN(C)c1cnc(NC(=O)[C@H](c2ccc(Cl)cc2)C(C)(C)C)s1 | 1.6 µM | 112% |
| CC(C)[C@H](C(=O)Nc1nncs1)c1ccc(Cl)cc1 | 12 µM | 115% |
| COC(=O)c1cnc(NC(=O)[C@H](c2ccc(Cl)cc2)C(C)C)s1 | 2 µM | 98% |
